Results: ChEMBL document CHEMBL2203121, “DNA cleavage induced by antitumor antibiotic leinamycin and its biological consequences” (Bioorg Med Chem, 2012)
Converted amounts (≈) assume the structure as drawn. The source made the active and inactive calls. The rule behind the calls is not given here.

Columns and labels:
Nucleic Acid [1] = test: Induction of DNA cleavage in 32P-labeled oligomer duplex Sp25 DNA at 2 ug/ml to 100 ug/ml after 24 hrs by PAGE analysis without hot piperidine treatment; type: nucleic-acid assay
Summary of the method: (§1)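 5'-32P-end-labelled, gel-purified Sp25 duplex (100 fmol) was incubated with leinamycin at 37°C in 20 mM Tris-HCl pH 7.6, 20 mM NaCl, 1 mM DTT, with no piperidine step. Unreacted drug was removed on a G-10 column. Fragments were resolved on 16% urea-PAGE and quantified by phosphorimaging.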

Nucleic Acid [2] = test: Induction of DNA cleavage in 32P-labeled oligomer duplex Sp25 DNA after 8 hrs by PAGE analysis with hot piperidine treatment; type: nucleic-acid assay
Summary of the method: (§2)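 5'-32P-end-labelled, gel-purified Sp25 duplex (100 fmol) was incubated with leinamycin at 37°C in 20 mM Tris-HCl pH 7.6, 20 mM NaCl, 1 mM DTT. Drug was removed on a G-10 column, then DNA was heated 30 min in 1 M piperidine. Products were run on 16% urea-PAGE and quantified by phosphorimaging.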

[3] = Cytotoxicity against chinese hamster NER-mutant UV135 cells assessed as cell survival by clonogenic survival assay; type: functional, cell-based; conditions: Cricetulus griseus
Summary of the method: (§3)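 CHO lines from repair-proficient and repair-mutant backgrounds, grown in RPMI1640 with 10% FCS. Cells plated in triplicate at 400 cells/well and dosed 24 h later with a range of leinamycin concentrations. Colonies grew 14 days and were stained with 1% methylene blue in 50% ethanol. Dye was eluted in isopropanol with 0.4 M HCl and read at 595 nm for relative survival.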

[4] = Cytotoxicity against chinese hamster NER-mutant UV5 cells assessed as cell survival by clonogenic survival assay; type: functional, cell-based; conditions: Cricetulus griseus; summary of the method: as §3
[5] = Cytotoxicity against human MiaPaCa cells assessed as potentiation of methoxyamine-mediated cytotoxicity by MTT assay; type: functional, cell-based; conditions: MIA PaCa-2
Summary of the method: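 MiaPaCa cells in RPMI1640 with 10% FCS were given leinamycin alone or combined with methoxyamine, a BER inhibitor, tested alone up to 25 mM. Survival was measured by MTT, reading solubilised formazan at 595 nm, in triplicate with ±SE.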

Nucleic Acid [6] = test: Induction of DNA cleavage in 32P-labeled oligomer duplex Sp25 DNA at 2 ug/ml to 100 ug/ml after 24 hrs by PAGE analysis followed by hot piperidine treatment; type: nucleic-acid assay; summary of the method: as §2
[7] = Cytotoxicity against human MiaPaCa cells by MTT assay; type: functional, cell-based; conditions: MIA PaCa-2
Summary of the method: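 MiaPaCa cells in RPMI1640 with 10% FCS were exposed to leinamycin. Viability was read by MTT reduction to formazan, with absorbance of solubilised formazan at 595 nm. Survival was determined in triplicate with ±SE.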

[8] = Cytotoxicity against chinese hamster NER-mutant UV41 cells assessed as cell survival by clonogenic survival assay; type: functional, cell-based; conditions: Cricetulus griseus; summary of the method: as §3
Cricetulus griseus = organism: Cricetulus griseus; test: Cytotoxicity against chinese hamster BER-mutant EM9 cells assessed as cell survival by clonogenic survival assay; type: functional, cell-based; summary of the method: as §3
CHO-AA8 [9] = test: Ratio for chinese hamster AA8 cells to chinese hamster BER-mutant EM9 cells; type: functional, Cricetulus griseus
Xrs-5 = test: Cytotoxicity against chinese hamster kU86-mutant Xrs-5 cells assessed as cell survival by clonogenic survival assay; type: functional, cell-based; conditions: Cricetulus griseus; summary of the method: as §3
Nucleic Acid [10] = test: Induction of DNA cleavage in 32P-labeled oligomer duplex Sp25 DNA up to 24 hrs by PAGE analysis without hot piperidine treatment; type: nucleic-acid assay; summary of the method: as §1
CHO-AA8 [11] = test: Cytotoxicity against chinese hamster AA8 cells assessed as cell survival by clonogenic survival assay; type: functional, cell-based; conditions: Cricetulus griseus; summary of the method: as §3
Nucleic Acid [12] = test: Inhibition of methylmethanesulfonate-induced strand breaks in 32P-labeled 25-bp oligomer duplex Sp25 DNA at 1 mM after 24 hrs by PAGE analysis followed by hot piperidine treatment; type: nucleic-acid assay
Summary of the method: (§4)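 5'-32P-end-labeled duplex Sp25 (100 fmol), gel-purified, incubated at 37°C for 24 h with leinamycin, Fe(II)-bleomycin or 1 mM MMS plus increasing methoxyamine in 20 mM Tris–HCl pH 7.6, 20 mM NaCl, 1 mM DTT; drug removed on Sephadex G-10; then 1 M piperidine, 90°C, 30 min; 16% urea–acrylamide gel, PhosphorImager quantification.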

[13] = Potentiation of leinamycin-induced cytotoxicity in human MiaPaCa cells by MTT assay; type: functional
Summary of the method: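 MiaPaCa cells grown in RPMI1640 with 10% FCS, exposed to methoxyamine (up to 25 mM), leinamycin or both; viability by MTT reduction, formazan solubilized and read at 595 nm; triplicate determinations, bars ±SE.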

Nucleic Acid [14] = test: Inhibition of bleomycin-induced strand breaks in 32P-labeled 25-bp oligomer duplex Sp25 DNA at 1 mM by PAGE analysis without hot piperidine treatment; type: nucleic-acid assay
Summary of the method: (§5)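 5'-32P-end-labeled Sp25 duplex (100 fmol) exposed at 37°C for 24 h to leinamycin, Fe(II)-bleomycin or 1 mM MMS with rising methoxyamine levels in 20 mM Tris–HCl pH 7.6, 20 mM NaCl, 1 mM DTT; unreacted drug removed by Sephadex G-10; no piperidine step; denaturing 16% urea–acrylamide gel, PhosphorImager scan.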

Nucleic Acid [15] = test: Inhibition of Leinamycin-induced strand breaks in 32P-labeled 25-bp oligomer duplex Sp25 DNA at 1mM by PAGE analysis followed by hot piperidine treatment; type: nucleic-acid assay; summary of the method: as §4
Nucleic Acid [16] = test: Inhibition of Leinamycin-induced strand breaks in 32P-labeled 25-bp oligomer duplex Sp25 DNA after 24 hrs by PAGE analysis without hot piperidine treatment; type: nucleic-acid assay; summary of the method: as §5
Nucleic Acid [17] = test: Inhibition of bleomycin-induced strand breaks in 32P-labeled 25-bp oligomer duplex Sp25 DNA at 1 mM after 24 hrs by PAGE analysis followed by hot piperidine treatment; type: nucleic-acid assay; summary of the method: as §4
Nucleic Acid [18] = test: Inhibition of Leinamycin-induced strand breaks in 32P-labeled 25-bp oligomer duplex Sp25 DNA after 24 hrs by PAGE analysis followed by hot piperidine treatment; type: nucleic-acid assay; summary of the method: as §4
Nucleic Acid [19] = test: Inhibition of methyl methanesulfonate-induced strand breaks in 32P-labeled 25-bp oligomer duplex Sp25 DNA at 1 mM by PAGE analysis without hot piperidine treatment; type: nucleic-acid assay; summary of the method: as §5
Nucleic Acid [20] = test: Inhibition of leinamycin-induced strand breaks in 32P-labeled 25-bp oligomer duplex Sp25 DNA at 1mM after 24 hrs by PAGE analysis without hot piperidine treatment; type: nucleic-acid assay; summary of the method: as §5

With `C/C1=C\[C@@H](O)C(=O)/C=C/C=C\c2csc(n2)[C@@H](C)NC(=O)C[C@@]2(CC1)[S+]([O-])SC(=O)[C@]2(C)O` (some centres not stated) [LEINAMYCIN] the Activity (Nucleic Acid [1]) was “Dose-dependent effect”, the Activity (Nucleic Acid [2]) was “Active” and the IC50 [3] was 2 ng/mL (≈ 3.92 nM). For the same compound, the IC50 [4] was 3 ng/mL (≈ 5.87 nM), the IC50 [5] was 15 ng/mL and the Activity (Nucleic Acid [6]) was “Dose-dependent effect”. The IC50 [7] was 40 ng/mL (≈ 78.3 nM), the IC50 [8] was 3 ng/mL (≈ 5.87 nM) and the Activity (Cricetulus griseus) was “Active”. The Ratio (CHO-AA8 [9]) was greater than 3, the Activity (Xrs-5) was “Active” and the Activity (Nucleic Acid [10]) was “Active”. It also gave an IC50 (CHO-AA8 [11]) of 10 ng/mL (≈ 19.6 nM).

With `CON` [METHOXYAMINE] the Activity (Nucleic Acid [12]) was “inactive”, the “fold change (FC)” value [13] was 2.5 and the Activity (Nucleic Acid [14]) was “inactive”. For the same compound, the Activity (Nucleic Acid [15]) was “inactive”, the Activity (Nucleic Acid [16]) was “Active” and the Activity (Nucleic Acid [17]) was “inactive”. For the same compound, the Activity (Nucleic Acid [18]) was “Active”, the Activity (Nucleic Acid [19]) was “inactive” and the Activity (Nucleic Acid [20]) was “inactive”.
